Measurements as given in paper PMC12646499 (Journal of Chemical Information and Modeling, 2025).

How the values were obtained:
PD-L1 = details: ligand in PDB 5N2F; cited from earlier work
[1] = tested in clinical trials but discontinued; cited from earlier work
PD-1–PD-L1 interaction = PD-1–PD-L1 interaction (Homo sapiens, UniProt Q9NZQ7); assay: PD-1–PD-L1 TR-FRET assay; type: binding
Outline: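 Test compound (from 5 mM DMSO stock, diluted in PBS) was preincubated 10 min with biotin-PD-L1 (added at 11 μg/mL) at room temperature in the dark. Eu-PD-1 (0.8 μg/mL) plus acceptor dye was then added for 1.5 h. Single doses were 5 and 25 μM final; dose-response used a 5:1 serial dilution. The 665/620 nm ratio (excitation 337 nm) was normalised to controls with and without PD-L1, in triplicate. IC50 came from nonlinear regression.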

human PD-L1 = details: binds human PD-L1; previously published; cited from earlier work
[2] = tested on: LS 180 colorectal adenocarcinoma cells bearing the K-Ras G12D mutation; assay: MTT cell toxicity assay in LS 180 cells; type: cell-based; details: 48 h
Outline: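 LS 180 cells were grown in DMEM with 10% FBS at 37 °C and 5% CO2, then seeded at 5000 cells/well in DMEM with 5% FBS and left to attach for 24 h. Test compound was added at 10, 4, 1.6 or 0.64 μM final, with 0.2% DMSO, in sextuplicate, for 48 h. MTT (0.35 mg/mL final) was added for 4 h, then DMF/SDS/HCl/acetic acid stop solution overnight at room temperature. A570 was read as % survival versus no compound.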

Chain of PD-1–PD-L1 interaction (Q9NZQ7 19-238 limits assumed): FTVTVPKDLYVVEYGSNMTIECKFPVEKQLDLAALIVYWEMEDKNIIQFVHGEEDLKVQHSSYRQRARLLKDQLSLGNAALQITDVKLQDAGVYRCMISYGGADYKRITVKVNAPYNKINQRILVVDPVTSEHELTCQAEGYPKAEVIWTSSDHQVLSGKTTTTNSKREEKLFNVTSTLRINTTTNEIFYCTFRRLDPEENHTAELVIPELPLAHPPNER

Structure (SMILES): Cc1c(COc2cc(F)c(CNC[C@@H](O)CC(=O)O)cc2F)cccc1-c1ccc2c(c1)OCCO2 [BMS-200]
- IC50 (PD-L1): 3.1 nM

Structure (SMILES): Cc1c(Nc2nccc3cc(CN4CC[C@@H](O)C4)cnc23)cccc1-c1cccc(-c2nc3cc(CN4CC[C@@H](C(=O)O)C4)cc(C#N)c3o2)c1C [INCB086550]
- toxicity in clinical trials (in words) [1]: high toxicity
- IC50 (PD-1–PD-L1 interaction): 5.6 nM
- activity at 5 μM (in words) (PD-1–PD-L1 interaction; 5 μM): complete loss of activity
- IC50 (human PD-L1): 3.1 nM

Structure (SMILES): C#Cc1c(F)ccc2cc(O)cc(-c3ncc4c(N5CC6CCC(C5)N6)nc(OC[C@@]56CCCN5C[C@H](F)C6)nc4c3F)c12 [MRTX1133]
- GI50 [2]: submicromolar
